The results in this text go back to ChEMBL document CHEMBL4706745, “Balanced Intersystem Crossing in Iodinated Silicon-Fluoresceins Allows New Class of Red Shifted Theranostic Agents” (ACS Med Chem Lett, 2021).

Calls of active or inactive are those of the source. The rule behind the calls is not given here.

A short description of data set [1]: Drug uptake in human MDA-MB-231 cells assessed as cytosolic red emission at 5 uM incubated for 2 hrs by Hoechst-33342 staining based confocal microscopic analysis. It counts as ADME, cell-based. Particulars: mda-mb-231, 2 h. In outline:
(§1)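 Cells incubated with 5 μM for 2 h and washed before confocal imaging of intracellular red emission.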

A short description of data set [2]: Fluorescence property of the compound in pH 7.4 PBS buffer assessed as fluorescence quantum yield by fluorescence spectrophotometric method. It counts as physicochemical.
Data set [3] has as its system HCT-116. As to the kind of experiment: Induction of ROS generation in human HCT-116 cells at 5 uM irradiated with 595 +/- 5 nanometer LED light for 2 hr by DCFH2-DA staining based confocal microscopic analysis. It counts as functional, cell-based. The essentials: (§2)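 Cells loaded with 5 μM compound and the ROS sensor DCFH2-DA; kept dark or irradiated with a 595 nm LED for 2 h, with or without NaN3 as singlet oxygen quencher. Green emission imaged by confocal microscopy. Controls: DMSO 0.5% vehicle and H2O2 (500 μM, 2 h) as positive control.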

Data set [4] is described as follows: Induction of singlet oxygen generation in pH 7.4 DMSO solution at 614 nanometer assessed as singlet oxygen quantum yield irradiated with 630 nanometer LED light. Format: functional.
Data set [5] can be described thus: Induction of singlet oxygen generation in pH 7.4 DMSO solution at 614 nanometer assessed as singlet oxygen quantum yield irradiated with 595 nanometer LED light. Format: functional.
Data set [6] in a line: Induction of singlet oxygen generation in DMSO solution using singlet oxygen sensor green assessed as increase in SOSG intensity irradiated with 630 nanometer LED light at 5 uM. Format: functional.
Data set [7] relates to HCT-116. In words: Cytotoxicity against human HCT-116 cells assessed as reduction in cell viability at 0.5 to 20 uM incubated for 24 hrs by MTT assay. Format: cell-based. As to conditions: hct-116, 24 h, dose 0.5-20 µM. The essentials: (§3)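 Cells exposed to 0.5–20 μM for 24 h in the dark, then assessed by MTT for viability. Vehicle control included. Mean ± SD, n = 4.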
For orientation: Tetrazolium assays rely on reduction of a dye to a coloured formazan, in cell work by metabolically active cells.

Data set [8] deals with HCT-116. In words: Induction of apoptosis in human HCT-116 cells assessed as increase in necrotic cells at 5 uM irradiated with 595 +/- 5 nanometer LED light for 2 hrs by annexin V-FITC and PI staining based confocal microscopic analysis. It counts as functional, cell-based. In outline: (§4)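 Cells treated with 5 μM and either kept dark or irradiated 2 h with a 595 nm LED, with or without NaN3. Annexin V-FITC (early apoptosis) and PI (late apoptosis/necrosis) staining 30 min after PDT, then confocal imaging. DMSO 0.5% vehicle control.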

The nature of data set [9]: Photostability in pH 7.4 PBS buffer at 614/630 nanometer irradiated with 595 nanometer LED light for 2 hrs by measuring fluorescence peak. Format: physicochemical. Particulars: pH 7.4, 2 h. In outline:
(§5)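 Absorption at 614 nm and emission at 630 nm tracked under continuous 595 or 630 nm LED irradiation for 2 h in PBS (pH 7.4, 0.5% DMSO).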

A short description of data set [10]: Drug uptake in human HCT-116 cells assessed as cytosolic red emission at 5 uM incubated for 2 hrs by Hoechst-33342 staining based confocal microscopic analysis. Format: ADME, cell-based. Particulars: hct-116, 2 h. The essentials: as §1
Data set [11] concerns MDA-MB-231. In words: Induction of ROS generation in human MDA-MB-231 cells at 5 uM irradiated with 595 +/- 5 nanometer LED light for 2 hr by DCFH2-DA staining based confocal microscopic analysis. It counts as functional, cell-based. The essentials: as §2
For data set [12], the system named is MDA-MB-231. In words: Phototoxicity against human MDA-MB-231 cells assessed as reduction in cell viability irradiated with 595 and 630 nanometer LED light and further incubated for 24 hrs by MTT assay. As to conditions: dose 0.5-20 µM. Format: functional, cell-based. In outline: (§6)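 MTT viability assay. Cells incubated with 0.5–20 μM, then irradiated with a 595 nm (9.83 mW/cm2) or 630 nm (24.3 mW/cm2) LED for 1 or 2 h, followed by 23 or 22 h dark respectively. Light alone and vehicle controls included. Mean ± SD, n = 4.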

Data set [13] relates to HCT-116. In words: Induction of ROS generation in human HCT-116 cells at 5 uM incubated for 2 hr by DCFH2-DA staining based confocal microscopic analysis. It counts as cell-based. Particulars: hct-116, 2 h. In outline: as §2
Data set [14] relates to HCT-116. As to the kind of experiment: Phototoxicity against human HCT-116 cells assessed as reduction in cell viability irradiated with 595 and 630 nanometer LED light and further incubated for 24 hrs by MTT assay. It counts as functional, cell-based. Particulars: dose 0.5-20 µM. The essentials:
as §6

In data set [15] the test system is HCT-116. As to the kind of experiment: Induction of apoptosis in human HCT-116 cells at 5 uM irradiated with 595 +/- 5 nanometer LED light for 2 hrs in presence of NaN3 by annexin V-FITC and PI staining based confocal microscopic analysis. It counts as functional, cell-based. In outline: as §4
Data set [16] deals with MDA-MB-231. As to the kind of experiment: Cytotoxicity against human MDA-MB-231 cells assessed as reduction in cell viability at 0.5 to 20 uM incubated for 24 hrs by MTT assay. As to conditions: mda-mb-231, 24 h, dose 0.5-20 µM. Format: cell-based. The essentials:
as §3

Data set [17] is described as follows: Induction of singlet oxygen generation in DMSO/ADMDA solution assessed as decrease in ADMDA absorption irradiated with 630 nanometer LED light at 5 uM. Format: functional.
Data set [18] concerns MDA-MB-231. As to the kind of experiment: Induction of apoptosis in human MDA-MB-231 cells assessed as increase in necrotic cells at 5 uM irradiated with 595 +/- 5 nanometer LED light for 2 hrs by annexin V-FITC and PI staining based confocal microscopic analysis. It counts as functional, cell-based. The essentials: as §4
Data set [19] is described as follows: Induction of singlet oxygen generation in DMSO solution using singlet oxygen sensor green assessed as increase in SOSG intensity irradiated with 595 nanometer LED light at 5 uM. It counts as functional. In outline: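 5 μM compound with singlet oxygen sensor green (SOSG); increase in SOSG emission monitored during 595 nm LED irradiation (9.83 mW/cm2).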

Data set [20] can be described thus: Photostability in pH 7.4 PBS buffer at 614/630 nanometer irradiated with 630 nanometer LED light for 2 hrs by measuring fluorescence peak. Format: physicochemical. As to conditions: pH 7.4, 2 h. In outline: as §5
Data set [21] in a line: Induction of singlet oxygen generation in DMSO/ADMDA solution assessed as decrease in ADMDA absorption irradiated with 595 nanometer LED light at 5 uM. It counts as functional. The essentials:
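5 μM compound mixed with the water-soluble trap ADMDA in oxygen-saturated PBS (pH 7.4, 0.5% DMSO), then LED irradiated (595 nm at 9.83 mW/cm2). Decrease in ADMDA absorption monitored, with the first 40 s kept in the dark.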

Data set [22] has as its system MDA-MB-231. In words: Induction of ROS generation in human MDA-MB-231 cells at 5 uM incubated for 2 hr by DCFH2-DA staining based confocal microscopic analysis. It counts as cell-based. As to conditions: mda-mb-231, 2 h. The essentials: as §2
Data set [23] has as its system MDA-MB-231. As to the kind of experiment: Induction of apoptosis in human MDA-MB-231 cells at 5 uM irradiated with 595 +/- 5 nanometer LED light for 2 hrs in presence of NaN3 by annexin V-FITC and PI staining based confocal microscopic analysis. It counts as functional, cell-based. The essentials: as §4

`C[Si]1(C)C2=C(I)C(=O)C(I)=CC2=C(c2ccccc2C(=O)O)c2cc(I)c(O)c(I)c21`: the Drug uptake entry in data set [1] and in data set [10] was “Active” in each case. Further, the Activity in data set [2] was 11%; in data set [4], 30%; in data set [5] it was 45%; with HCT-116 [7], “Non-Toxic”; in the data set on HCT-116 [13], “Non-Toxic”; in the data set with MDA-MB-231 [16] it was “Non-Toxic”. For the same compound, the Activity result in the data set with MDA-MB-231 [22] is listed as “Non-Toxic”. Besides, the result (with HCT-116 [3]; in data set [6]; with MDA-MB-231 [11]; in data set [17]; in [19]; in data set [21]) was Active. For the same compound, the result with HCT-116 [8], in the data set on HCT-116 [15], in the data set with MDA-MB-231 [18] and with MDA-MB-231 [23] was inactive. Further, the Stabilty result in data set [9] and in [20] was “Stable” in each case. Also, the inhibition result with MDA-MB-231 [12] and in the data set on HCT-116 [14] was “Dose-dependent effect” in each case.
